Screening data (PubChem)
In the library only some 3.6% were active in any assay of this set; here they are far more common.
SR-BI uptake up = enhances SR-BI lipid uptake from DiI-HDL. CHO ldlA[mSR-BI] cells, DiI-HDL uptake fluorescence, 3 h; 100 = double the neutral-control signal. activation, % at 12.5 µM. actives 0.096% (n = 320,000);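 active = mean replicate activation of at least 60% and every replicate at or above 60%; inconclusive = mean or all-replicate condition met, but not both; inactive = mean below 60% and not all replicates reaching 60%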;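 also: 0% = median plate neutral-control signal and 100% = twice that signal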
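System: LDL receptor-deficient CHO ldlA cells overexpressing murine SR-BI | Timing: 3 h uptake period with compound, 37 °C | Medium: HEPES-buffered (25 mM, pH 7.4) F12 plus 0.5% BSA | Dosing: Single-point compound dose | Signal: Bottom-read fluorescence, 550/595 nm | Read-out: Retained DiI signal reflecting DiI-HDL uptake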
HSF1 activator = increases HSF-1 driven luciferase reporter signal; activation, % at 9 µM; NIH3T3-HGL HSF-1 luciferase reporter, MG132, 8 h; 100% = twice DMSO control signal; actives 1.7% (n = 300,000);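 active = mean replicate activation of at least 50% with a set share of replicates each reaching 50%; inconclusive = only one of those two conditions met; inactive = mean below 50% and too few replicates reaching it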;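 also: 0% = median of the neutral control wells and 100% = twice that signal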
Wnt bcat act = Wnt/beta-catenin pathway activation; Wnt/beta-catenin reporter cell assay, activator, plate reader; activation, % at 9.35 µM; actives 1.2% (n = 300,000); in the data active = activation above about 30%, passing the limit was not always enough; inconclusive = no clear call, values can overlap the other calls;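 also: 0% = neutral control wells and 100% = positive control wells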
MITF TRPM1 HTS = MITF TRPM1 promoter activation in melanoma cells; activation, % at 12.5 µM; actives 0.75% (n = 300,000); SK-MEL-5 TRPM1-promoter luciferase, 24 h; % of positive control, neutral wells = 0;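 active = mean activation of at least 80% with every replicate also reaching 80%; inconclusive = mean reaches 80% but some replicate falls short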;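 also: 0% = neutral control wells and 100% = parthenolide positive control wells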
SR-BI DiI inh = inhibitors of mouse SR-BI mediated HDL lipid uptake | ldlA[mSR-BI] CHO cells, DiI-HDL uptake fluorescence, 3 h | inhibition, % at 12.5 µM | actives 0.96% (n = 320,000) | AID 488896;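 active = mean replicate inhibition of at least 70% and a set share of replicates each scoring 70 or more; inconclusive = meets just one of the two criteria; inactive = fails both criteria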;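 also: 0% = median of neutral control wells and 100% = median of positive control wells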
Target sequence (Q61009 whole entry, looked up): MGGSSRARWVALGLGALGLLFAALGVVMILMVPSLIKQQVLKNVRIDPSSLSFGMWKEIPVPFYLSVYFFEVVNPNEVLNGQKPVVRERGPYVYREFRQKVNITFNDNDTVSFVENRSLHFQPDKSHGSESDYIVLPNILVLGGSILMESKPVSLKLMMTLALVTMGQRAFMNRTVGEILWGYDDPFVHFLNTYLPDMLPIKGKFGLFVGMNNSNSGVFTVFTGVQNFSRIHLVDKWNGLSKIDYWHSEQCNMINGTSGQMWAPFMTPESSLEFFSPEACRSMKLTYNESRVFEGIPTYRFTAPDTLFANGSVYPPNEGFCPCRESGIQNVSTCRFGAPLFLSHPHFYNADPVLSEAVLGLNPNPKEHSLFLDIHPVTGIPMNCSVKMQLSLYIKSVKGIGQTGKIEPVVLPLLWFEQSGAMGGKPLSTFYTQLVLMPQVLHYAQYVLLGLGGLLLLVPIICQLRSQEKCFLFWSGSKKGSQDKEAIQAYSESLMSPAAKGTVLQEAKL
* hit, by the source's call; u = inconclusive; x = no result shown.

SMILES	SR-BI uptake up	HSF1 activator	Wnt bcat act	MITF TRPM1 HTS	SR-BI DiI inh
N#Cc1ccc(C(=O)N2CCCCC2c2cc(C(=O)Nc3cccc(C#N)c3)no2)cc1 (configuration not stated)	x	x	36*	x	x
O=C(N/N=C/c1cc(Br)ccc1O)C(=O)Nc1ccccc1OC(F)(F)C(F)F	-129	4	x	-65	129*
COC(=O)c1ccc2nc(-c3ccco3)c(Cc3ccsc3)n2c1	x	x	-3	x	x
Cc1ccc(O)c(NC(=O)CSc2ccc(Cl)cc2)c1	-10	162*	0	-8	10
COc1ccc(C2CC(c3c(O)cc(C)oc3=O)=NCCS2)c(OC)c1 (configuration not stated)	-30	x	-6	-38	78*
O=C(COc1ccc2c(-c3ccccc3)cc(=O)oc2c1)N1C[C@H]2C[C@@H](C1)c1cccc(=O)n1C2	x	x	-1	x	x
COc1ccc(NC(=O)c2sc3nc(-c4cccnc4)ccc3c2N)cc1OC	-74	2	0	x	74*
N#Cc1ccc(OCC(=O)N[C@@H](Cc2ccccc2)c2nc3ccccc3[nH]2)cc1	x	x	1	x	x
O=C(N/N=C/C(Br)=C/c1ccccc1)c1cc(-c2ccco2)[nH]n1	-11	130*	23	-17	11
COC1CC(N)C2OC(c3ccccc3)OCC2O1 (configuration not stated)	x	x	0	x	x
O=C(N/N=C/C(Cl)=C\c1ccccc1)c1ccco1	0	46	57*	x	0
CC1=C(/C=C/C(C)=C/C=C/C(C)=C/C(=O)Nc2ccc(O)cc2)C(C)(C)CCC1	-98	x	-3	6	98*
Cn1cc([N+](=O)[O-])c(C(=O)Nc2cc(Oc3cccnc3)cc([N+](=O)[O-])c2)n1	x	142*	x	x	x
CN(C)/C=C/C(=O)c1ccncc1	9	23	-1	3	-9
c1ccc2c(Nc3nc4c(s3)CCCC4)cccc2c1	-44	u	35*	x	44
N#CC1c2ccccc2C=CN1C(=O)N(c1ccccc1)c1ccccc1 (configuration not stated)	-9	x	-2	-22	9
Cc1ccccc1NC(=O)/C(C#N)=C/c1ccc[nH]1	0	19	9	10	0
Cc1cccc(-n2cc(CN3CCN(Cc4nccn4C)CC3)c(-c3cccc(F)c3)n2)c1	-23	65*	14	22	23
COc1cc(CNC(=O)c2cc(-c3cc(F)ccc3OCC3CCCO3)n[nH]2)cc(OC)c1 (configuration not stated)	x	x	-2	x	x
COC(=O)[C@]12C[C@H](CC(=O)NCc3ccc(OC)c(OC)c3)C(=O)N(CCC3=CCCCC3)C1=C[C@H](C(C)(C)C)O[C@@H]2C	x	x	-16	x	x
Cc1ccc(S(=O)(=O)NC(=O)C2(C)CCN2C(=O)Cc2ccc(Cl)cc2Cl)cc1 (configuration not stated)	x	x	-1	x	x
Cc1ccc(-c2cc3ccccc3nc2N2CCCC2)cc1	-28	-21	x	-9	28
O=C(Nc1cccc(F)c1)Nc1ccc(Cl)cn1	-9	-1	14	74	9
O=S1(=O)Nc2c(ccc3cccnc23)-c2ccccc21	31	158*	x	-76	-31
O=C1NCCN/C1=C\C(=O)c1ccccc1	-5	-2	0	13	5
SMILES	SR-BI uptake up	HSF1 activator	Wnt bcat act	MITF TRPM1 HTS	SR-BI DiI inh
OCCN1CN(c2ccccc2)C(=S)N(c2ccccc2)C1	x	x	-20	x	x
COc1cc(C(=O)Nc2ccc(Cl)c(C(F)(F)F)c2)cc(OC)c1OC	-58	21	-5	10	58
CC(C)Oc1cccc(C(=O)Nc2ccc(Br)cc2F)c1	-3	38	-2	101*	3
Cc1ccc2nc(-c3ccc(NC(=O)CSCC(=O)O)cc3)sc2c1	x	3	72*	103*	x
COc1cc(SC)ccc1C(=O)Nc1ccc(OCC(=O)N2CCOCC2)cc1	x	18	-4	83*	x
Cc1ccc(-c2nc3c(c(=O)[nH]c(=O)n3Cc3ccccc3)n2Cc2ccccc2)o1	15	62*	-2	-13	-15
COc1ccc(/C=C2\SC(=O)N(CCNC(=O)CN3C(=O)NC4(CCCC4)C3=O)C2=O)cc1	-11	1	3	16	11
C/C=C/c1cccc(-c2nc(C(=O)NC3CCC3)cc3c2[C@@H](CCO)N(S(=O)C(C)(C)C)C3)c1 (some centres not stated)	x	x	-1	x	x
CC[C@]12c3[nH]c4ccc(Cl)cc4c3CCN1C(=O)[C@@H](CC(=O)NCc1ccc(OC)c(OC)c1)C[C@@H]2C(=O)N1CCN(C(=O)c2ccco2)CC1	-78	x	-1	0	78*
COc1ccccc1C1=NOC(CN2C(=O)c3ccccc3S2(=O)=O)C1 (configuration not stated)	-38	48	37*	104*	38
N#C/C(=C\c1ccc(O)c(Br)c1)C(=O)NCc1ccccc1	13	5	0	4	-13
COC(=O)c1ccsc1NS(C)(=O)=O	x	x	-1	x	x
Nc1ccc2oc(-c3ccccn3)nc2c1	-4	1	44*	48	4
Cc1cc(C)nc(-n2nc(C)c(Sc3ccc(F)cc3)c2N)n1	7	62*	21	56	-7
O=C(CSc1nc2ccc(NC(=O)CSc3nnnn3-c3ccccc3)cc2s1)Nc1ccccc1	-14	-3	-10	-8	14
Cc1ccc(-c2noc(/C=C/c3ccccc3)n2)cc1	11	69*	x	68	-11
CC(=O)Nc1ccc(C(=O)OCC(=O)c2ccc(C)c([N+](=O)[O-])c2)cc1	1	58*	x	7	-1
O=C1CCC(OCc2ccccc2)CCN1[C@H](CSc1ccccc1)Cc1ccccc1 (some centres not stated)	x	x	-2	x	x
COC1(OC)C(/C=C/c2ccc(C)cc2)C(C#N)(C#N)C1(OC)OC (configuration not stated)	37	55*	-1	x	-37
CCCN(CCC)c1nc(N)nc(-c2cc(Cl)ccc2OC)n1	-82	16	x	-3	82*
O=C(NN1C(=O)C2C3c4ccccc4C(c4ccccc43)[C@@H]2C1=O)c1ccccc1 (some centres not stated)	-14	-2	30*	-7	14
CC(=O)Nc1ncc(N=Nc2cccc(C(F)(F)F)c2)s1	16	33	5	30	-16
COc1cc2c(cc1NC(=S)Nc1ccccc1C)oc1ccccc12	-57	2	x	16	57
CC(C)c1[nH]nc2c1C(c1ccc3c(c1)OCO3)NC2=O (configuration not stated)	x	x	-2	x	x
CCOC(=O)C1CCCN(C(=O)c2ccc(-c3ccccc3)cc2)CC1 (configuration not stated)	x	x	-2	x	x
COc1ccc(CN2C(=O)C(CC(=O)NC3CCCCC3)CC(C(=O)N(C(C)C)C(C)C)=C2C)cc1 (configuration not stated)	x	x	-1	x	x
CC(C)Oc1ccc(S(=O)(=O)N2CCOCC2)cc1NC(=O)CSC(=S)N1CCCC1	x	x	-4	x	x
Nc1nc(SCc2ccc(Cl)cc2Cl)ns1	10	21	6	x	-10
CN1[C@@H](Cc2ccccc2)COc2cc(N3CCSCC3)ccc2S1(=O)=O	x	x	0	x	x
C[C@@H](NC(=O)[C@@H]1CCCN1C(=O)[C@@H]1CCCN1C(=O)c1cccc(Cl)c1)c1ccccc1	x	x	-3	x	x
